NF-kB neuron act: compounds increasing NF-kB expression in human neuronal cells | NF-kB reporter expression; active compounds read high | fold change at 12.5 µM | actives 1.6% (n = 190,000) | AID 1239; in the data active = fold change above about 3.3
STAT1 blocker: inhibitors of IFN-gamma induced STAT1 signaling; NIH 3T3 STAT1-luciferase reporter, luminescence; inhibition, % at 5.5 µM; actives 0.35% (n = 200,000); AID 920;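 active = inhibition above a set limit, the mean inhibition across all tested compounds plus 3 SD, cut at about 34% in these data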;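 also: 0% = IFN-gamma with DMSO and 100% = IFN-gamma with 300 µM nifuroxazide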
APP 5'UTR act: activates APP 5'UTR luciferase reporter; SH-SY5Y APP 5'UTR luciferase reporter, luminescence; zero percent = DMSO vehicle wells; activation, % at 2 µM; actives 1% (n = 190,000); AID 1276;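 active = activation above a set limit, based on mean plus 3 SD of controls, cut at about 140% in these data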
STAT3 activator: increases IL-6 driven STAT3 reporter signal. U3A cells, IL-6 STAT3-luciferase reporter, luminescence; 100% = signal with IL-6 EC80 alone. activation (% of control), % at 5.6 µM. actives 0.91% (n = 190,000);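 active = activation above the screen-wide mean of compound activation plus 3 SD, cut at about 130% in these data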;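 also: 0% = background luminescence of wells with medium and substrate only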
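Material: human STAT1-deficient U3A cells with stable STAT3-luciferase reporter / Probe or stimulus: IL-6 stimulus at 33 ng/mL final / Schedule: 1 h compound pre-exposure, 6 h IL-6 stimulation, 37 °C / Technique: luminescence / Read-out basis: percent of IL-6-only median luminescence / Control set: IL-6-only high control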
STAT1 activator: increases IFN-gamma driven STAT1 reporter signal | NIH 3T3 STAT1-luciferase reporter, luminescence; 100% = IFN-gamma alone, no compound | AID 932 | activation (% of control), % at 5.5 µM | actives 2.6% (n = 200,000);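 active = activation above the screen-wide mean activation plus 3 SD, cut at about 130% in these data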;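 also: raw ratio to IFN-gamma control signal so 100% means no change and 0% no light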
STAT3 inh: inhibitors of IL-6 induced STAT3 signaling. U3A cells, IL-6 STAT3-luciferase reporter, luminescence; host cell line lacks STAT1. actives 0.89% (n = 190,000). inhibition, % at 5.5 µM;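 active = inhibition above the mean inhibition across all screened compounds plus 3 SD, cut at about 44% in these data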;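 also: 0% = DMSO only wells and 100% = 100 µM nifuroxazide control wells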
Starred values were filed as active, the others as inactive; . = no result shown. Shown are actives, neighbours in structure and some others; about 4.9% of the full set was active somewhere.

SMILES | NF-kB neuron act | STAT1 blocker | APP 5'UTR act | STAT3 activator | STAT1 activator | STAT3 inh
CN1c2cccc3cccc(c23)N(C)C1(C)C | 4.1* | 1 | -3 | 112 | 99 | -10
CC(C)Cc1ccc(C(C)C(=O)OCC(=O)c2c[nH]c3ccccc23)cc1 (centres undefined) | 0.85 | 9 | -7 | 113 | 93 | -14
O=C(O)Cn1c(O)c(C=Nc2ccccc2)sc1=S | 1.1 | -2 | 16 | 96 | 102 | 10
COC(=O)CCCSc1nccn1-c1ccccc1 | 6* | 9 | 15 | 105 | 92 | -5
Cn1c(SCC(=O)NCc2ccc(F)cc2)nc2c([nH]c3ccccc32)c1=O | 0.84 | 18 | 4 | 133* | 84 | -26
Cc1cccc(Nc2ncc3c(n2)CC(C)CC3=O)c1 (centres undefined) | 2.4 | -38 | 34 | 91 | 135* | 14
O=C(COC(=O)C1(c2ccc(F)cc2)CCCC1)N1CCc2ccccc21 | 0.98 | 3 | -5 | 107 | 98 | -10
CCOC(=O)CSc1nc(-c2ccc3c(c2)OCO3)ccc1C#N | 0.74 | -28 | 202* | 111 | 126 | -7
O=C(O)C1=C[C@H](C2CC2)C[C@H](OCCCCO)O1 | 1.2 | 6 | -8 | . | 96 | .
C/C(=N\NC(=O)c1ccc(Cl)c(Cl)c1)c1ccc(Br)s1 | 1.1 | -9 | -52 | 100 | 108 | 5
O=C(/C=C/c1ccco1)Nc1cccc2cccnc12 | 1.6 | -28 | 25 | 117 | 125 | -18
Cc1cccc(-c2nc(CS(=O)CC(=O)NC3CCCC3)c(C)o2)c1 (centres undefined) | 1.1 | -6 | 7 | 98 | 106 | 8
CCOc1ccc2nc(NC(=O)CSC3=NCCS3)sc2c1 | 3.1 | -32 | 46 | 80 | 129* | 25
O=C(Nc1ccc(-c2nc3ccccc3s2)c(OC(=O)c2ccccc2)c1)c1ccccc1 | 1.5 | -1 | 208* | 102 | 101 | -4
CCC(=O)Nc1ccc(C(=O)OCc2ccccc2)cc1 | 1.3 | -35 | 24 | 98 | 132* | 4
CCOC(=O)c1[nH]c(C)c(C(=O)OCC(=O)Nc2sc3c(c2C#N)CCCCC3)c1C | 1 | 1 | 7 | 108 | 98 | -2
C=CCOc1c(CNc2cccc(C(=O)O)c2)cccc1OC | 1.9 | -49 | 56 | 119 | 145* | -14
CCOC(=O)C1CCN(C(=O)CCc2c(C)nc3cc(-c4ccccc4)nn3c2C)CC1 | 0.78 | -6 | -23 | 86 | 106 | 24
CCC(=O)Oc1ccc(NC(=O)c2ccco2)cc1 | 1.3 | 2 | 14 | 103 | 99 | -2
Cc1cc(C)c(C(=O)CSc2nnc(C)c(=O)[nH]2)cc1C | 1.2 | 10 | -25 | 104 | 90 | -3
O=[N+]([O-])c1nn(-c2ccc3c(c2)OCCO3)n(O)c1=Nc1ccccc1 | 0.36 | 46* | -38 | 25 | 59 | 90*
Cc1noc(C)c1COC(=O)CCCc1c[nH]c2ccccc12 | 1.2 | 14 | -17 | 134* | 88 | -32
NNC(=O)c1cccc(COc2ccc3c(c2)CCC3)c1 | 2.9 | 60* | 39 | 19 | 46 | 95*
Clc1ccccc1CSc1cc2c(nn1)-c1ccccc1CC2 | 3.7* | -31 | 58 | 112 | 128 | -8
CN(C)c1ccc(/C=C2\CCCCC2=O)cc1 | 4.2* | -23 | 160* | 101 | 121 | -6
SMILES | NF-kB neuron act | STAT1 blocker | APP 5'UTR act | STAT3 activator | STAT1 activator | STAT3 inh
CCCCCCC1CC(=O)NC(=S)N1 (centres undefined) | 1.4 | 3 | 23 | 87 | 96 | 18
CCc1ccc(Nc2nnc(SCC(=O)Nc3cccnc3Cl)s2)cc1 | 0.93 | 8 | -26 | 106 | 93 | -2
Cc1cccc(/C(N)=N/OC(=O)c2ccc(F)cc2)c1 | 2.1 | -45 | 113 | 99 | 140* | 4
Cc1ccc2[nH]c3c(NCCN4CCOCC4)ncnc3c2c1 | 0.89 | 6 | 9 | 107 | 95 | -2
O=C(/C=C/Nc1ccccc1Br)c1ccccn1 | 0.35 | 94* | -16 | 10 | 17 | 109*
Cc1cc(OC(=O)c2ccccc2Br)cc(=O)n1C | 0.96 | 39* | -1 | 83 | 65 | 26

Compound activity (PubChem BioAssay)
